Experimental data taken from ChEMBL document CHEMBL1142636 (2000).

Legend:
[1] = test system: SK-MEL-2; test: Growth inhibition of human SK-MEL-2 cells; assay type: functional; conditions: read-out: pLC50 (the source's name) (converted)
In short: (§1)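 Tested at the NCI in its human disease-oriented in vitro screen of 60 tumour cell lines, following the Monks et al. methods. Activity is expressed as GI50, given as log molar values.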

[2] = test system: SK-OV-3; test: Growth inhibition of human SK-OV-3 cells; assay type: functional; conditions: read-out: pLC50 (the source's name) (converted); in short: as §1
[3] = test system: SF-539; test: Growth inhibition of human SF539 cells; assay type: functional; conditions: read-out: pLC50 (the source's name) (converted); in short: as §1
[4] = test system: HOP-62; test: Growth inhibition of human HOP62 cells; assay type: functional
[5] = test system: NCI-H322M; test: Growth inhibition of human NCI-H322M cells; assay type: functional
[6] = test system: HCT-15; test: Growth inhibition of human HCT15 cells; assay type: functional; conditions: read-out: pLC50 (the source's name) (converted)
[7] = test system: Hs-578T; test: Growth inhibition of human HS578T cells; assay type: functional; conditions: read-out: pLC50 (the source's name) (converted)
[8] = test system: A498; test: Growth inhibition of human A498 cells; assay type: functional; conditions: read-out: pLC50 (the source's name) (converted)
[9] = test system: HT-29; test: Growth inhibition of human HT29 cells; assay type: functional
[10] = test system: U-251; test: Growth inhibition of human U251 cells; assay type: functional; conditions: read-out: pLC50 (the source's name) (converted); in short: as §1
[11] = Growth inhibition of human HL60(TB) cells; assay type: functional, HL-60(TB); conditions: HL-60, read-out: pLC50 (the source's name) (converted)
[12] = test system: A549; test: Growth inhibition of human A549 cells; assay type: functional
[13] = Growth inhibition of human RPMI8266 cells; assay type: functional; conditions: read-out: pLC50 (the source's name) (converted)
[14] = test system: SNB-19; test: Growth inhibition of human SNB19 cells; assay type: functional; conditions: read-out: pLC50 (the source's name) (converted); in short: as §1
[15] = test system: SR; test: Growth inhibition of human SR cells; assay type: functional; in short: as §1
[16] = test system: HOP-18; test: Growth inhibition of human HOP18 cells; assay type: functional; conditions: read-out: pLC50 (the source's name) (converted)
[17] = test system: M14; test: Growth inhibition of human M14 cells; assay type: functional; conditions: read-out: pLC50 (the source's name) (converted)
[18] = Growth inhibition of human MCF7/ADR-RES cells; assay type: functional; conditions: NCI/ADR-RES, read-out: pLC50 (the source's name) (converted)
[19] = test system: IGROV-1; test: Growth inhibition of human IGROV1 cells; assay type: functional; conditions: read-out: pLC50 (the source's name) (converted)
[20] = Growth inhibition of human […] cells; assay type: functional; conditions: read-out: pLC50 (the source's name) (converted)
[21] = test system: UO-31; test: Growth inhibition of human UO31 cells; assay type: functional; conditions: read-out: pLC50 (the source's name) (converted); in short: as §1
[22] = Growth inhibition of human OVACR4 cells; assay type: functional; conditions: read-out: pLC50 (the source's name) (converted)
[23] = test system: LOX IMVI; test: Growth inhibition of human LOX IMVI cells; assay type: functional; conditions: read-out: pLC50 (the source's name) (converted)
[24] = test system: MCF7; test: Growth inhibition of human MCF7 cells; assay type: functional; conditions: read-out: pLC50 (the source's name) (converted)
[25] = test system: RXF 393; test: Growth inhibition of human […] cells; assay type: functional; conditions: read-out: pLC50 (the source's name) (converted)
[26] = Growth inhibition of human LXFL529 cells; assay type: functional; conditions: LXFL 529
[27] = test system: MDA-MB-435; test: Growth inhibition of human MDA-MB-435 cells; assay type: functional
[28] = Growth inhibition of human DMS144 cells; assay type: functional
[29] = test system: DMS-273; test: Growth inhibition of human DMS273 cells; assay type: functional
[30] = test system: ACHN; test: Growth inhibition of human ACHN cells; assay type: functional; conditions: read-out: pLC50 (the source's name) (converted)
[31] = test system: PC-3; test: Growth inhibition of human PC3 cells; assay type: functional; conditions: read-out: pLC50 (the source's name) (converted)
[32] = test system: T47D; test: Growth inhibition of human T47D cells; assay type: functional; in short: as §1
[33] = test system: DU-145; test: Growth inhibition of human DU145 cells; assay type: functional; conditions: read-out: pLC50 (the source's name) (converted)
[34] = test system: SK-MEL-28; test: Growth inhibition of human SK-MEL-28 cells; assay type: functional; conditions: read-out: pLC50 (the source's name) (converted); in short: as §1
[35] = test system: NCI-H23; test: Growth inhibition of human NCI-H23 cells; assay type: functional
[36] = test system: HOP-92; test: Growth inhibition of human HOP92 cells; assay type: functional; conditions: read-out: pLC50 (the source's name) (converted)
[37] = test system: Malme-3M; test: Growth inhibition of human MALME-3M cells; assay type: functional; conditions: read-out: pLC50 (the source's name) (converted)
[38] = test system: EKVX; test: Growth inhibition of human EKVX cells; assay type: functional; conditions: read-out: pLC50 (the source's name) (converted)
[39] = test system: SW-620; test: Growth inhibition of human SW620 cells; assay type: functional; in short: as §1
[40] = test system: NCI-H226; test: Growth inhibition of human NCI-H226 cells; assay type: functional
[41] = test system: 786-0; test: Growth inhibition of human 786-0 cells; assay type: functional; conditions: read-out: pLC50 (the source's name) (converted)
[42] = test system: TK-10; test: Growth inhibition of human TK10 cells; assay type: functional; conditions: read-out: pLC50 (the source's name) (converted); in short: as §1
[43] = test system: CCRF-CEM; test: Growth inhibition of human CCRF-CEM cells; assay type: functional
[44] = test system: SNB-75; test: Growth inhibition of human SNB75 cells; assay type: functional; conditions: read-out: pLC50 (the source's name) (converted); in short: as §1
[45] = test system: COLO 205; test: Growth inhibition of human COLO205 cells; assay type: functional
[46] = test system: KM12; test: Growth inhibition of human KM12 cells; assay type: functional; conditions: read-out: pLC50 (the source's name) (converted)
[47] = test system: M19-MEL; test: Growth inhibition of human M19-MEL cells; assay type: functional; conditions: read-out: pLC50 (the source's name) (converted)
[48] = test system: XF498; test: Growth inhibition of human XF498 cells; assay type: functional; conditions: read-out: pLC50 (the source's name) (converted); in short: as §1
[49] = test system: UACC-257; test: Growth inhibition of human UACC257 cells; assay type: functional; conditions: read-out: pLC50 (the source's name) (converted); in short: as §1
[50] = test system: MDA-N; test: Growth inhibition of human MDA-N cells; assay type: functional; conditions: read-out: pLC50 (the source's name) (converted)
[51] = test system: SF-295; test: Growth inhibition of human SF295 cells; assay type: functional; conditions: read-out: pLC50 (the source's name) (converted); in short: as §1
[52] = test system: SN12C; test: Growth inhibition of human SN12C cells; assay type: functional; conditions: read-out: pLC50 (the source's name) (converted); in short: as §1
[53] = test system: NCI-H522; test: Growth inhibition of human NCI-H522 cells; assay type: functional; conditions: read-out: pLC50 (the source's name) (converted)
[54] = test system: SF-268; test: Growth inhibition of human SF268 cells; assay type: functional; in short: as §1
[55] = test system: NCI-H460; test: Growth inhibition of human NCI-H460 cells; assay type: functional
[56] = test system: BT-549; test: Growth inhibition of human BT549 cells; assay type: functional
[57] = test system: DLD-1; test: Growth inhibition of human DLD1 cells; assay type: functional
[58] = test system: MDA-MB-231; test: Growth inhibition of human MDA-MB-231 cells; assay type: functional; conditions: read-out: pLC50 (the source's name) (converted)
[59] = test system: K562; test: Growth inhibition of human K562 cells; assay type: functional
[60] = test system: HCT-116; test: Growth inhibition of human HCT116 cells; assay type: functional; conditions: read-out: pLC50 (the source's name) (converted)
[61] = test system: CAKI-1; test: Growth inhibition of human CAKI1 cells; assay type: functional; conditions: read-out: pLC50 (the source's name) (converted)
[62] = test system: UACC-62; test: Growth inhibition of human UACC62 cells; assay type: functional; conditions: read-out: pLC50 (the source's name) (converted); in short: as §1
[63] = test system: HCC 2998; test: Growth inhibition of human HCC2998 cells; assay type: functional
[64] = test system: MOLT-4; test: Growth inhibition of human MOLT4 cells; assay type: functional
[65] = Growth inhibition of human OVACR8 cells; assay type: functional; conditions: read-out: pLC50 (the source's name) (converted)
[66] = Growth inhibition of human OVACR5 cells; assay type: functional; conditions: read-out: pLC50 (the source's name) (converted)
[67] = test system: KM-20L2; test: Growth inhibition of human KM20L2 cells; assay type: functional; conditions: read-out: pLC50 (the source's name) (converted)
[68] = test system: SK-MEL-5; test: Growth inhibition of human SK-MEL-5 cells; assay type: functional; conditions: read-out: pLC50 (the source's name) (converted); in short: as §1

C=C(C)C1CC2(C)CC1c1c(c(C)cc3c1[nH]c1ccccc13)O2 (stereo not drawn)
> 25.1 µM: CC50 [1] | CC50 [2] | CC50 [3] | LC50 [4] | LC50 [5] | CC50 [6] | CC50 [7] | CC50 [8] | LC50 [9] | CC50 [10] | CC50 [11] | LC50 [12] | CC50 [13] | CC50 [14] | LC50 [15] | CC50 [16] | CC50 [17] | CC50 [18] | CC50 [19] | CC50 [20] | CC50 [21] | CC50 [22] | CC50 [23] | CC50 [24] | CC50 [25] | LC50 [26] | LC50 [27] | LC50 [28] | LC50 [29] | CC50 [30] | CC50 [31] | LC50 [32] | CC50 [33] | CC50 [34] | LC50 [35] | CC50 [36] | CC50 [37] | CC50 [38] | LC50 [39] | LC50 [40] | CC50 [41] | CC50 [42] | LC50 [43] | CC50 [44] | LC50 [45] | CC50 [46] | CC50 [47] | CC50 [48] | CC50 [49] | CC50 [50] | CC50 [51] | CC50 [52] | CC50 [53] | LC50 [54] | LC50 [55] | LC50 [56] | LC50 [57] | CC50 [58] | LC50 [59] | CC50 [60] | CC50 [61] | CC50 [62] | LC50 [63] | LC50 [64] | CC50 [65] | CC50 [66] | CC50 [67] | CC50 [68]
